Measurements pooled from the literature.
Compare with care: the assays were run in different laboratories.
Target: Myotonin-protein kinase (DMPK, Homo sapiens, UniProt Q09013)
Residues used in one study (Q09013 1-629): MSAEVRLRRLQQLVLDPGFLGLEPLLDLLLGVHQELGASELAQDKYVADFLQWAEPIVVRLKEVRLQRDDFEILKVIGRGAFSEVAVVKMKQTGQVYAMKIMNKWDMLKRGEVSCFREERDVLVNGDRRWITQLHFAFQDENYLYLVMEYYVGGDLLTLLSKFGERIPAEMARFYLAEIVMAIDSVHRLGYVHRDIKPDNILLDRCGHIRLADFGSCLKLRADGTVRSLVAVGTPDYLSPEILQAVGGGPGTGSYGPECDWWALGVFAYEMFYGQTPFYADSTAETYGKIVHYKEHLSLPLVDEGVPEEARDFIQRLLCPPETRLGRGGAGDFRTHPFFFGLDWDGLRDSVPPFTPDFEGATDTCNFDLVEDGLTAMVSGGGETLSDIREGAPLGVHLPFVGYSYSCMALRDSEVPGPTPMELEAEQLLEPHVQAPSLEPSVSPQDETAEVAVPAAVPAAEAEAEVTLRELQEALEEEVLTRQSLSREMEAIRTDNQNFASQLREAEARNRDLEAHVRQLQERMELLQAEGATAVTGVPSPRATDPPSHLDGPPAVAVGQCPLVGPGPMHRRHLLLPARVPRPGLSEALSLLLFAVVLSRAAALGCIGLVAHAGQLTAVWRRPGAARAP

Structure (SMILES) | test | conditions | measurement | result
Cn1c2c(Cl)c(Cl)ccc2c2cc[nH]c(=O)c21 | thermal stability, DSF | 10 µM | ΔTm | 0 °C
O=C(O)[C@H]1[C@H](Cn2nnc3ccccc3c2=O)CC[C@@H]1C(=O)c1ccc(OCCC2CCOCC2)cc1 | cell-free assay, competition with immobilised ligand | 1 µM | remaining binding | 83%
O=C1Nc2ccc(Cl)cc2C1=Cc1cc(Cl)c(O)c(Cl)c1 | cell-free assay | 0.5 µM | remaining signal | 112%
Cc1ccc(Nc2nccc(N(C)c3ccc4c(C)n(C)nc4c3)n2)cc1S(N)(=O)=O | enzyme activity, inhibitor | 10 µM | inhibition | -12%
c1ccc(N2CCN(Cc3nc4ccccc4[nH]3)CC2)nc1 | binding, competition with immobilised ligand | 1 µM | remaining binding | 100%
CC(C)(C)c1nc(-c2cccc(NS(=O)(=O)c3c(F)cccc3F)c2F)c(-c2ccnc(N)n2)s1 | enzyme activity, inhibitor, radiometric | 1 µM | remaining activity | 103%
Cn1c2c(Cl)c(Cl)ccc2c2cc(N)[nH]c(=O)c21 | thermal stability, DSF | 10 µM | ΔTm | 0.1 °C
CO[C@H]1CC[C@H](CNc2ccc(S(=O)(=O)NC(=O)c3ccc(N4CCN(CC5=C(c6ccc(Cl)cc6)CC(C)(C)CC5)CC4)cc3Oc3cnc4[nH]ccc4c3)cc2[N+](=O)[O-])CC1 | cell-free assay, competition with immobilised ligand | 1 µM | remaining binding | 91%
CNC(=O)c1cc(Oc2ccc(NC(=O)Nc3ccc(Cl)c(C(F)(F)F)c3)cc2)ccn1 | enzyme activity, inhibitor | 0.3 µM | inhibition | -9%
O=C(Nc1cnn(-c2csc(C(=O)NC3COC3)c2)c1)Nc1ccccc1Cl | enzyme activity, inhibitor | 5 µM | remaining activity | 102%
CS(=O)(=O)NCC[C@H](NC(=O)c1cncc2c1cnn2-c1ccc(F)cc1)c1ccnc(S(C)(=O)=O)c1 | cell-free assay, competition with immobilised ligand | 1 µM | remaining binding | 100%
COc1cc(Cl)c(C(=O)N[C@@H](CN[C@H]2CC[C@@H](N)CC2)Cc2ccc(C#N)cc2)cc1-c1ccc(CN[C@H](C)c2ccc(C)cc2)o1 | enzyme activity, inhibitor | 1 µM | remaining activity | 100%
Cc1ccc(NC(=O)c2ccc(C)c(C(F)(F)F)c2)cc1C#Cc1nn(C2CCC(O)CC2)c2ncnc(N)c12 (stereo not shown) | cell-free assay | 10 µM | remaining signal | 91%
O=C(Nc1cnn(-c2csc(C(=O)NC3COC3)c2)c1)Nc1c(F)cccc1Cl | enzyme activity, inhibitor | 5 µM | remaining activity | 110%
CCN(CC)CCNC(=O)c1c(C)[nH]c(/C=C2\C(=O)Nc3ccc(F)cc32)c1C | enzyme activity, inhibitor | 0.3 µM | inhibition | -8%
CC(C)(O)[C@H]1CC[C@H](Nc2ccc3ncc(-c4cccc(C(F)(F)F)c4)n3n2)CC1 | enzyme activity, inhibitor | 1 µM | remaining activity | 97.5%
CCN(CC)c1ccc(C2=NNC(=O)CC2C)cc1[N+](=O)[O-] (stereo not shown) | enzyme activity, inhibitor | 10 µM | remaining activity | 91%
Cn1c2c(Cl)c(Cl)ccc2c2cn[nH]c(=O)c21 | thermal stability, DSF | 10 µM | ΔTm | 0.4 °C
CN(C)c1ncnc(-c2ccc3nc(Nc4cc(CN5CCN(C(=O)CC(F)(F)F)CC5)ccn4)[nH]c3c2)c1Cl | cell-free assay, competition with immobilised ligand | 1 µM | remaining binding | 91%
Cn1c2c(c3ccccc31)C(C#N)C(C)(C)NC2=O (stereo not shown) | thermal stability, DSF | 10 µM | ΔTm | -0.3 °C
N#CCCc1ccc2c(c1)-c1[nH]c3ccc([N+](=O)[O-])cc3c1CC(=O)N2 | cell-free assay | 0.5 µM | remaining signal | 89.8%
CN(c1ccnc(CNc2nc(Nc3ccc4c(c3)CC(=O)N4)ncc2C(F)(F)F)n1)S(C)(=O)=O | cell-free assay, competition with immobilised ligand | 1 µM | remaining binding | 23%
Cn1c2c(c3ccc(Cl)c(Cl)c31)C(C#N)C1(CCN(C(=O)OC(C)(C)C)CC1)NC2=O (racemic) | thermal stability, DSF | 10 µM | ΔTm | -0.5 °C
C[C@H](c1ccnc(Nc2nc3ccc(-c4cc(N(C)C)ncn4)cc3[nH]2)c1)N1CCN(C(=O)CC(F)(F)F)CC1 | cell-free assay, competition with immobilised ligand | 0.1 µM | remaining binding | 100%
Cn1c2c(c3ccc(Cl)c(Cl)c31)C(C#N)C1(CCNCC1)NC2=O (racemic) | thermal stability, DSF | 10 µM | ΔTm | -0.3 °C
Nc1ncnc2occ(-c3ccc(NC(=O)Nc4cc(C(F)(F)F)ccc4F)cc3)c12 | cell-free assay, inhibitor | 20 µM | remaining signal | 73%
COc1ccc2cc(OCC3(C(=O)O)CN(C(=O)c4ccc(F)cc4)C3)ccc2c1 | cell-free assay, competition with immobilised ligand | 1 µM | remaining binding | 76%
Cc1cc(NC(=O)c2cccc3cc(-c4cccc5[nH]nc(N)c45)ccc23)ccc1F | enzyme activity, inhibitor | 0.1 µM | activity vs control | 99%
